Key:
[1] = melting temperature; fluorescence melt of hairpins on a sequencing array, two-state fit, raised by 9.35 °C to match UV melts; conditions: sodium 0.088 M
Method in brief: (§1)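 With Cy3 and quencher oligos annealed, library hairpins on a sequenced MiSeq flow cell were imaged for Cy3 fluorescence in 50 mM Na-HEPES pH 8.0, 25 mM NaCl, in 2.5 °C steps up to 60 °C. Melting temperature and folding enthalpy were derived from bootstrapped two-state fits of signals normalised to pre-quench Cy3 and to control constructs. Four replicates were combined by inverse variance, with fitted temperatures raised by 9.35 °C to match UV melts.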

[2] = folding enthalpy; higher = less favourable; fluorescence melt of hairpins on a sequencing array, two-state fit; conditions: sodium 0.088 M
Method in brief: as §1

Row | Sequence | Tm [1] [°C] | folding enthalpy [2] [kcal/mol]
1 | GTTATAGGAAACTGTAAC ((((.((....)).)))) | 34 | -27.2
2 | GTTATATCGAAAGATAAC (((..(((....)))))) | 27.7 | -11.2
3 | GTTATCGAAAGATAAAAC ((((((....)))..))) | 26.5 | -9.3
4 | GTTATCGAAAGATTAAC ((((((....))).))) | 29.5 | -15.1
5 | GTTATCGGAAACGACAAC (((.(((....))).))) | 36.4 | -19.8
6 | GTTATCGGAAACGATAGC (.(((((....))))).) | 43.4 | -21.5
7 | GTTATGAAAATAAC (((((....))))) | 38.6 | -16.9
8 | GTTATGTCGAAAGACAAC (((..(((....)))))) | 28.5 | -10.6
9 | GTTATTCGAAAGAACAAC (((.(((....))).))) | 30.5 | -20.6
10 | GTTCAACCGAAAGGTAAC (((..(((....)))))) | 26.7 | -11.7
11 | GTTCAAGGAAACTTAAAC (((.(((....))).))) | 29 | -10.5
12 | GTTCACCGAAAGGTAAAC (((.(((....))).))) | 40.5 | -20.4
13 | GTTCACGAAAGTGAAAC ((((((....))).))) | 46.1 | -16.3
14 | GTTCACGAAAGTGCGAAC ((((((....)))..))) | 31.6 | -10.7
15 | GTTCACGAAAGTGGAAAC ((((((....)))..))) | 30.9 | -13.4
16 | GTTCACGAAAGTGGAAC ((((((....))).))) | 45.4 | -19.1
17 | GTTCACGAAAGTGGTAAC ((((((....)))..))) | 25.6 | -12.5
18 | GTTCACGCGAAAGCGAAC (((..(((....)))))) | 32.7 | -10.2
19 | GTTCAGCGAAAGCTAAC (((.(((....)))))) | 36.4 | -13.8
20 | GTTCAGGGAAACCTGAGC (.(((((....))))).) | 46.6 | -22.5
21 | GTTCATCGAAAGATAAAC (((.(((....))).))) | 31.5 | -18.1
22 | GTTCATCGAAAGATTAAC (((.(((....))).))) | 32.6 | -34.2
23 | GTTCATGGAAACATGAAC (((((((....))))))) | 58.2 | -49.9

Row | Sequence | Tm [1] [°C] | folding enthalpy [2] [kcal/mol]
24 | GTTCATGGAAACATGAGC (.(((((....))))).) | 43.9 | -23.4
25 | GTTCCAGGAAACCGGAAC (((((.(....).))))) | 45.6 | -45.4
26 | GTTCCCGAAAGGGGAAAC ((((((....)))..))) | 37.2 | -11.8
27 | GTTCCCGAAAGGGGAAC ((((((....))).))) | 57.4 | -20.8
28 | GTTCCCGAAAGGGGGAAC ((((((....)))..))) | 48.4 | -19.3
29 | GTTCCCGGAAACGGAAAC (((.(((....))).))) | 41.1 | -24.4
30 | GTTCCTCGAAAGAGAAAC (((.(((....))).))) | 38.1 | -20.3
31 | GTTCGCGAAAGCGAGAAC ((((((....)))..))) | 42.3 | -9.97
32 | GTTCGCGAAAGCGTAAAC ((((((....)))..))) | 31.9 | -10.3
33 | GTTCGCGCGAAAGCGAAC (((..(((....)))))) | 60.5 | -28.1
34 | GTTCGCGGAAACGCAAAC (((.(((....))).))) | 43.7 | -20.8
35 | GTTCGGACGAAAGTCAAC (((..(((....)))))) | 29.1 | -9.64
36 | GTTCGGCGAAAGCCTAAC (((.(((....))).))) | 43 | -19.2
37 | GTTCGGGGAAACCCGAAC (((((((....))))))) | 69 | -39.6
38 | GTTCGTCGAAAGACTAAC (((.(((....))).))) | 41.3 | -22.2
39 | GTTCGTGGAAACATGAGC (.((.((....)).)).) | 31.6 | -18.1
40 | GTTCGTGGAAACGTGAAC ((((..(....)..)))) | 34.8 | -15.3
41 | GTTCTACGAAAGTATAAC (((.(((....))).))) | 34.5 | -24
42 | GTTCTAGCGAAAGCTAAC (((..(((....)))))) | 28.9 | -9.98
43 | GTTCTAGGAAACTAGAAC (((((((....))))))) | 53.1 | -35
44 | GTTCTCACGAAAGTGAAC (((..(((....)))))) | 31.6 | -10.9
45 | GTTCTCGAAAGAGAAAC ((((((....))).))) | 39.7 | -17
46 | GTTCTGCGAAAGCACAAC (((.(((....))).))) | 33.3 | -12.6

Row | Sequence | Tm [1] [°C] | folding enthalpy [2] [kcal/mol]
47 | GTTCTTGGAAACGAGAAC (((((.(....).))))) | 43.6 | -28.6
48 | GTTGACACGAAAGTGAAC (((..(((....)))))) | 34.1 | -14.2
49 | GTTGACCGAAAGGTGAAC (((.(((....))).))) | 48.4 | -27
50 | GTTGACGAAAGTCAGAAC ((((((....)))..))) | 36.5 | -10.4
51 | GTTGACGAAAGTCGAAC ((((((....))).))) | 45.4 | -18.4
52 | GTTGACGGAAACGCCAAC ((((.((....)).)))) | 49.6 | -39.8
53 | GTTGACGGAAACGTCAAC (((((((....))))))) | 66.9 | -33.6
54 | GTTGACGGAAACGTCGAC ((.((((....)))).)) | 54.8 | -43.4
55 | GTTGACGGAAACGTTAAC (((.(((....))).))) | 47.1 | -27
56 | GTTGAGCCGAAAGGCAAC (((..(((....)))))) | 38.8 | -10.6
57 | GTTGAGGGAAACCTCAAC (((((((....))))))) | 59.8 | -42.2
58 | GTTGATGGAAACATCGAC ((.((((....)))).)) | 48.5 | -35.9
59 | GTTGCACGAAAGTGGAAC (((.(((....))).))) | 56.6 | -35.5
60 | GTTGCACGAAAGTGTAAC (((.(((....))).))) | 55.5 | -29.8
61 | GTTGCAGAAATGCAAC ((((((....)))))) | 57.5 | -35.3
62 | GTTGCAGGAAACCGCAAC (((((.(....).))))) | 51.5 | -43.8
63 | GTTGCAGGAAACTGCAGC (.(((((....))))).) | 51.5 | -17.4
64 | GTTGCCGAAAGGCAGAAC ((((((....)))..))) | 37.3 | -8.61
65 | GTTGCCGAAAGGCATAAC ((((((....)))..))) | 36.8 | -9
66 | GTTGCCGAAAGGCCCAAC ((((((....)))..))) | 29.4 | -6.79
67 | GTTGCCGAAAGGCTAAC ((((((....))).))) | 42.3 | -14
68 | GTTGCCGAAAGGCTCAAC ((((((....)))..))) | 29.8 | -7.95
69 | GTTGCCGCGAAAGCGAAC (((..(((....)))))) | 35.6 | -12.6

Row | Sequence | Tm [1] [°C] | folding enthalpy [2] [kcal/mol]
70 | GTTGCCGGAAACGACAAC ((((.((....)).)))) | 48.5 | -28
71 | GTTGCGCGAAAGCGAAAC (((.(((....))).))) | 59.5 | -27.8
72 | GTTGCGGGAAACCGCAGC (.(((((....))))).) | 56.4 | -14.2
73 | GTTGCTGGAAACAGCGAC ((.((((....)))).)) | 54.3 | -39.6
74 | GTTGCTGGAAACAGTAGC (.(.(((....))).).) | 35.3 | -19.7
75 | GTTGGACCGAAAGGTAAC (((..(((....)))))) | 35.8 | -20
76 | GTTGGAGGAAACTTCAAC ((((.((....)).)))) | 41.9 | -31.4
77 | GTTGGCCGAAAGGCTAAC (((.(((....))).))) | 58.3 | -28.6
78 | GTTGGCGAAAGCCCAAAC ((((((....)))..))) | 24.8 | -7.1
79 | GTTGGCGAAAGCCGTAAC ((((((....)))..))) | 33.4 | -9.54
80 | GTTGGCGGAAACGCCGAC ((.((((....)))).)) | 59.4 | -25
81 | GTTGGCGGAAACGCTGAC ((..(((....)))..)) | 45 | -16.8
82 | GTTGGCGGAAACGTCGAC ((.(.((....)).).)) | 47.6 | -19.1
83 | GTTGGGACGAAAGTCAAC (((..(((....)))))) | 41.5 | -19.6
84 | GTTGGGGCGAAAGCCAAC (((..(((....)))))) | 46 | -16.5
85 | GTTGGTCGAAAGACAAC (((.(((....)))))) | 45.7 | -20.4
86 | GTTGGTCGAAAGACGAAC (((.(((....))).))) | 48.1 | -29.9
87 | GTTGGTGCGAAAGCAAAC (((..(((....)))))) | 43 | -20.7
88 | GTTGGTGGAAACACTAAC (((.(((....))).))) | 45 | -29.6
89 | GTTGGTGGAAACACTAGC (.(.(((....))).).) | 27.8 | -9.95
90 | GTTGGTGGAAACATCAAC ((((.((....)).)))) | 46.5 | -37.8
91 | GTTGGTGGAAACGCTAAC (((.(.(....).).))) | 30.7 | -14

Reference: the array DNA melting data of Ke et al. (doi:10.1101/2024.01.08.574731)
